Assay results reported in ChEMBL document CHEMBL1671627, “Increasing trends in antimicrobial resistance among clinically important anaerobes and Bacteroides fragilis isolates causing nosocomial infections: emerging resistance to carbapenems” (2008).
≈ marks a conversion by molar mass, not a printed value.

Legend:
[1] = tested on: Bacteroides thetaiotaomicron; test: Antibacterial activity against beta-lactamase producing Bacteroides thetaiotaomicron assessed as resistant isolates by CLSI agar dilution method in presence of clavulanate; type: functional
Outline: (§1)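 207 nonduplicate anaerobic blood isolates from patients with bloodstream infections at NTUH, collected January–December 2006. MICs were determined by agar dilution following CLSI guidelines. Inocula were applied with a Steers replicator onto supplemented Brucella blood agar and incubated 48 h at 35°C in an anaerobic chamber. MIC was the lowest concentration inhibiting growth. B. fragilis ATCC 25285, B. thetaiotaomicron ATCC 29741 and E. lentum ATCC 43055 served as controls in each run.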

Bacteroides uniformis [2] = test: Antibacterial activity against beta-lactamase producing Bacteroides uniformis assessed as susceptible isolates by CLSI agar dilution method in presence of clavulanate; type: functional
Outline: (§2)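 Agar dilution per CLSI guidelines on nonduplicate anaerobic bloodstream isolates collected at NTUH, January to December 2006. Isolates were spotted by Steers replicator onto supplemented Brucella blood agar and incubated anaerobically for 48 h at 35°C. MIC was the lowest drug concentration that inhibited growth. B. fragilis ATCC 25285, B. thetaiotaomicron ATCC 29741 and E. lentum ATCC 43055 were run as QC in each run.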

Prevotella bivia [3] = test: Antibacterial activity against Prevotella bivia by CLSI agar dilution method in presence of clavulanate; type: functional; outline: as §2
[4] = tested on: Prevotella melaninogenica; test: Antibacterial activity against Prevotella melaninogenica by CLSI agar dilution method in presence of clavulanate; type: functional; outline: as §2
Prevotella buccae [5] = test: Antibacterial activity against Prevotella buccae assessed as susceptible isolates by CLSI agar dilution method in presence of clavulanate; type: functional, Segatella buccae; outline: as §2
Veillonella parvula = test: Antibacterial activity against Veillonella parvula by CLSI agar dilution method in presence of clavulanate; type: functional; outline: as §2
Bacteroides fragilis = test: Antibacterial activity against Bacteroides fragilis by CLSI agar dilution method in presence of clavulanate; type: functional; outline: as §2
[6] = tested on: Clostridium paraputrificum; test: Antibacterial activity against beta-lactamase producing Clostridium paraputrificum assessed as susceptible isolates by CLSI agar dilution method in presence of clavulanate; type: functional
Outline: (§3)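 CLSI agar dilution MICs for anaerobic blood isolates (nonduplicate) collected from bloodstream-infection patients at a Taiwanese tertiary hospital, January–December 2006. Isolates were spotted by Steers replicator onto supplemented Brucella blood agar and incubated anaerobically for 48 h at 35°C. MIC was the lowest drug concentration inhibiting growth. Each run included B. fragilis ATCC 25285, B. thetaiotaomicron ATCC 29741 and E. lentum ATCC 43055 as quality-control strains.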

[7] = tested on: Peptostreptococcus anaerobius; test: Antibacterial activity against beta-lactamase producing Peptostreptococcus anaerobius assessed as susceptible isolates by CLSI agar dilution method in presence of clavulanate; type: functional; outline: as §3
[8] = tested on: Peptoniphilus asaccharolyticus; test: Antibacterial activity against beta-lactamase producing Peptoniphilus asaccharolyticus by CLSI agar dilution method in presence of clavulanate; type: functional; outline: as §3
[9] = tested on: Peptoniphilus asaccharolyticus; test: Antibacterial activity against beta-lactamase producing Peptoniphilus asaccharolyticus assessed as resistant isolates by CLSI agar dilution method in presence of clavulanate; type: functional; outline: as §1
[10] = tested on: Bacteroides thetaiotaomicron; test: Antibacterial activity against beta-lactamase producing Bacteroides thetaiotaomicron assessed as resistant isolates by CLSI agar dilution method in presence of Tazobactam; type: functional; outline: as §1
Phocaeicola vulgatus = test: Antibacterial activity against beta-lactamase producing Bacteroides vulgatus assessed as susceptible isolates by CLSI agar dilution method in presence of Tazobactam; type: functional; outline: as §3
Bacteroides uniformis [11] = test: Antibacterial activity against beta-lactamase producing Bacteroides uniformis by CLSI agar dilution method; type: functional
Bacteroides uniformis [12] = test: Antibacterial activity against beta-lactamase producing Bacteroides uniformis assessed as susceptible isolates by CLSI agar dilution method; type: functional
Bacteroides caccae [13] = test: Antibacterial activity against beta-lactamase producing Bacteroides caccae by CLSI agar dilution method; type: functional
Bacteroides caccae [14] = test: Antibacterial activity against beta-lactamase producing Bacteroides caccae assessed as resistant isolates by CLSI agar dilution method; type: functional
Fusobacterium nucleatum = test: Antibacterial activity against Fusobacterium nucleatum by CLSI agar dilution method; type: functional
Fusobacterium varium = test: Antibacterial activity against Fusobacterium varium assessed as susceptible isolates by CLSI agar dilution method; type: functional
[15] = tested on: Fusobacterium necrophorum; test: Antibacterial activity against Fusobacterium necrophorum assessed as susceptible isolates by CLSI agar dilution method; type: functional
[16] = tested on: Fusobacterium necrophorum; test: Antibacterial activity against Fusobacterium necrophorum assessed as susceptible isolates by CLSI agar dilution method in presence of Tazobactam; type: functional; outline: as §2
Prevotella intermedia = test: Antibacterial activity against Prevotella intermedia assessed as susceptible isolates by CLSI agar dilution method; type: functional
Prevotella buccae [17] = test: Antibacterial activity against Prevotella buccae assessed as resistant isolates by CLSI agar dilution method; type: functional, Segatella buccae
Prevotella buccae [18] = test: Antibacterial activity against Prevotella buccae assessed as susceptible isolates by CLSI agar dilution method in presence of Tazobactam; type: functional, Segatella buccae; outline: as §2
Prevotella bivia [19] = test: Antibacterial activity against Prevotella bivia assessed as susceptible isolates by CLSI agar dilution method in presence of Tazobactam; type: functional; outline: as §2
Clostridium perfringens = test: microbe, parasite or virus in culture; type: functional
Clostridium septicum = test: Antibacterial activity against beta-lactamase producing Clostridium septicum assessed as susceptible isolates by CLSI agar dilution method; type: functional
[20] = tested on: Peptostreptococcus anaerobius; test: Antibacterial activity against beta-lactamase producing Peptostreptococcus anaerobius by CLSI agar dilution method in presence of Tazobactam; type: functional; outline: as §3
[21] = tested on: Peptostreptococcus anaerobius; test: Antibacterial activity against beta-lactamase producing Peptostreptococcus anaerobius assessed as resistant isolates by CLSI agar dilution method in presence of Tazobactam; type: functional; outline: as §1
Finegoldia magna [22] = test: Antibacterial activity against beta-lactamase producing Finegoldia magna by CLSI agar dilution method in presence of Tazobactam; type: functional; outline: as §3
Finegoldia magna [23] = test: Antibacterial activity against beta-lactamase producing Finegoldia magna assessed as resistant isolates by CLSI agar dilution method in presence of Tazobactam; type: functional; outline: as §1

In the case of CC1(C)S[C@@H]2[C@H](NC(=O)[C@H](N)c3ccc(O)cc3)C(=O)N2[C@H]1C(=O)O [AMOXICILLIN], the Activity [1] was 33%, the Activity (Bacteroides uniformis [2]) was 53% and the MIC50 (Prevotella bivia [3]) was 4 µg/mL. For the same compound, the MIC90 (Prevotella bivia [3]) was 16 µg/mL, the MIC50 [4] was 4 µg/mL and the MIC90 [4] was 16 µg/mL. It also gave an Activity (Prevotella buccae [5]) of 81%, an MIC (Veillonella parvula) of 0.12 µg/mL and an MIC50 (Bacteroides fragilis) of 4 µg/mL. The MIC90 (Bacteroides fragilis) was 32 µg/mL, the Activity [6] was 96% and the Activity [7] was 94%. The MIC50 [8] was 0.25 µg/mL, the MIC90 [8] was 2 µg/mL and the Activity [9] was 3%.

Compound CCN1CCN(C(=O)N[C@@H](C(=O)N[C@@H]2C(=O)N3[C@@H]2SC(C)(C)[C@@H]3C(=O)O)c2ccccc2)C(=O)C1=O [PIPERACILLIN] has an Activity [10] of 0%, an Activity (Phocaeicola vulgatus) of 96% and an MIC50 (Bacteroides uniformis [11]) greater than 128 µg/mL. The MIC90 (Bacteroides uniformis [11]) was greater than 128 µg/mL, the Activity (Bacteroides uniformis [12]) was 35% and the MIC50 (Bacteroides caccae [13]) was greater than 128 µg/mL. The MIC90 (Bacteroides caccae [13]) was greater than 128 µg/mL, the Activity (Bacteroides caccae [14]) was 65% and the MIC50 (Fusobacterium nucleatum) was 2 µg/mL (≈ 3.86 µM). For the same compound, the MIC90 (Fusobacterium nucleatum) was 8 µg/mL (≈ 15.5 µM), the Activity (Fusobacterium varium) was 90% and the Activity [15] was 90%. For the same compound, the Activity [16] was 100%, the Activity (Prevotella intermedia) was 71% and the Activity (Prevotella buccae [17]) was 22%. It also gave an Activity (Prevotella buccae [18]) of 100%, an Activity (Prevotella bivia [19]) of 100% and an MIC50 (Clostridium perfringens) of 0.5 µg/mL (≈ 0.966 µM). For the same compound, the MIC90 (Clostridium perfringens) was 2 µg/mL (≈ 3.86 µM), the Activity (Clostridium septicum) was 100% and the MIC [20] was 0.03 µg/mL. The MIC50 [20] was 0.03 µg/mL, the MIC90 [20] was 2 µg/mL and the Activity [21] was 0%. The MIC (Finegoldia magna [22]) was 0.03 µg/mL, the MIC50 (Finegoldia magna [22]) was 0.03 µg/mL and the MIC90 (Finegoldia magna [22]) was 2 µg/mL. The Activity (Finegoldia magna [23]) was 0%.
